Measured values from ChEMBL document CHEMBL3817820, “Development of Potent and Selective Inhibitors for Group VIA Calcium-Independent Phospholipase A2 Guided by Molecular Dynamics and Structure-Activity Relationships” (J Med Chem, 2016).

Legend:
[1] = target: T1, 85/88 kDa calcium-independent phospholipase A2 (Homo sapiens) (UniProt O60733); assay: Inhibition of human group VIA iPLA2 at 0.091 mol fraction using arachidonyl-1-14C PAPC by mixed micelles modified Dole assay
T1 sequence (whole entry): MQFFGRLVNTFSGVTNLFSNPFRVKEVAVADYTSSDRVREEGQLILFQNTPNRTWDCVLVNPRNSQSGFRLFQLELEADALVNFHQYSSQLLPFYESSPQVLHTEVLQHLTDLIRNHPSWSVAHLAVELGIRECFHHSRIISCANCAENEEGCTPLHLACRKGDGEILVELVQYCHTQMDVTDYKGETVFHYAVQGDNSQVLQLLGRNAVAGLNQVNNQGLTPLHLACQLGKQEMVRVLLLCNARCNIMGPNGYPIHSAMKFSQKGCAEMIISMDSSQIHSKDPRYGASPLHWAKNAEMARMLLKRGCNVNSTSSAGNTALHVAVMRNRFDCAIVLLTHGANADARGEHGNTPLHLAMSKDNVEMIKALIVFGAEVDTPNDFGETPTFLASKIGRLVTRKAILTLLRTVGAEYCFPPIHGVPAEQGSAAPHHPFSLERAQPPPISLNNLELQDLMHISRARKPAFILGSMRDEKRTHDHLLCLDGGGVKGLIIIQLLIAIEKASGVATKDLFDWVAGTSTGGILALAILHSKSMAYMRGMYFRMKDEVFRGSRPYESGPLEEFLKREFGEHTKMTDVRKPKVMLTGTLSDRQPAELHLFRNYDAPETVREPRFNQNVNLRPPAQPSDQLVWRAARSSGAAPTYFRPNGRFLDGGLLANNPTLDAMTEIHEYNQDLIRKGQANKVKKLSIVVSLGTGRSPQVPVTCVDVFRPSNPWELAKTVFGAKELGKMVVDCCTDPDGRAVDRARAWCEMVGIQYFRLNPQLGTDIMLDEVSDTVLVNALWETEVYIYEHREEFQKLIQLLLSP
How it was run: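 Substrate micelles: 400 μM Triton X-100, 98.3 μM PAPC, 1.7 μM arachidonyl-1-14C PAPC. Buffer: 100 mM HEPES pH 7.5, 2 mM ATP, 4 mM DTT. Inhibitor tested at 0.091 mole fraction from a 5 mM DMSO stock; percent inhibition determined.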

[2] = target: T1, 85/88 kDa calcium-independent phospholipase A2 (Homo sapiens); assay: Inhibition of human group VIA iPLA2 using arachidonyl-1-14C PAPC by mixed micelles modified Dole assay
How it was run: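 Run in the same micelle substrate (Triton X-100/PAPC/14C-PAPC) in 100 mM HEPES pH 7.5, 2 mM ATP and 4 mM DTT, on compounds showing over 95% inhibition in the screen. Percent inhibition plotted against log mole fraction; XI(50) and its error obtained by nonlinear regression.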

[3] = target: T2, Cytosolic phospholipase A2 (Homo sapiens) (UniProt P47712); assay: Inhibition of human group IVA cPLA2 at 0.091 mol fraction using arachidonyl-1-14C PAPC by mixed micelles modified Dole assay
T2 sequence (whole entry): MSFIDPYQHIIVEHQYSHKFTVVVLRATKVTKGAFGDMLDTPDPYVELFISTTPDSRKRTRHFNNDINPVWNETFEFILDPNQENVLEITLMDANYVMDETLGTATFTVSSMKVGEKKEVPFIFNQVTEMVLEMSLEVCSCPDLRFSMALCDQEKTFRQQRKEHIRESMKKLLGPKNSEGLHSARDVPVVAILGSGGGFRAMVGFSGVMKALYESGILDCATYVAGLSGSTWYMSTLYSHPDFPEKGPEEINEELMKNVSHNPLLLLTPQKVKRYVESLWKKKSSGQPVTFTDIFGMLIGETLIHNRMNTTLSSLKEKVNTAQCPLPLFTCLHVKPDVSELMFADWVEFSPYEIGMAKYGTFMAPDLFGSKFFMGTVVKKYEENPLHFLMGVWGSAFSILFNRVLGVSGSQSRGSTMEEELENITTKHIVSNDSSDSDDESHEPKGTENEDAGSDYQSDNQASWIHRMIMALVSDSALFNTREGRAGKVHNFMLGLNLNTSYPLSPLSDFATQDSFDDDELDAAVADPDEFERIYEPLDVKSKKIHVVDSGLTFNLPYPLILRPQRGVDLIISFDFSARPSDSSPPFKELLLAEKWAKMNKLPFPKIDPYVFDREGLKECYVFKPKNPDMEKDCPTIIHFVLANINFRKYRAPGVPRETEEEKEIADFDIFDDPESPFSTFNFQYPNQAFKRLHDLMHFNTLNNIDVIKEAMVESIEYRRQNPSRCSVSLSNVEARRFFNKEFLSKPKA
How it was run: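 Buffer: 100 mM HEPES pH 7.5 with 90 μM CaCl2, 2 mM DTT and 0.1 mg/ml BSA. Inhibitor screened at 0.091 mole fraction, added from a 5 mM DMSO stock; percent inhibition recorded.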

[4] = target: T3, Phospholipase A2 group V (Homo sapiens) (UniProt P39877); assay: Inhibition of human group V sPLA2 at 0.091 mol fraction using arachidonyl-1-14C PAPC by mixed micelles modified Dole assay
T3 sequence (whole entry): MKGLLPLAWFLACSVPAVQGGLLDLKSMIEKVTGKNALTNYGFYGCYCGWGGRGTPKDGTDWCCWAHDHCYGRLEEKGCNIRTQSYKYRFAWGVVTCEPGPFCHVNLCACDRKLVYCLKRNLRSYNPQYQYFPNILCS

Structure (SMILES)	inhibition [1]	XI50 [2]	inhibition [3]	inhibition [4]
O=C(CSCCc1ccc2ccccc2c1)C(F)(F)F	99%	0.0002	88%	32%
O=C(CSCCc1ccccc1)C(F)(F)C(F)(F)F	99%	0.00015	< 25%	< 25%
COc1ccc(CCSCC(=O)C(F)(F)C(F)(F)F)cc1	100%	0.00012	61%	28%

The remaining lines, values ahead:

inhibition [1]	XI50 [2]	inhibition [3]	inhibition [4]	Structure (SMILES)
96%	9e-05	60%	< 25%	COc1ccc(CCSCC(=O)C(F)(F)F)cc1
64%		52%	35%	COc1ccc(CCCCC(=O)c2noc(C(C)(C)C)n2)cc1
98%	0.0057	70%	38%	COc1ccc(CCSCC(=O)c2noc(C(C)(C)C)n2)cc1
